We go through 5 compounds from PubChem BioAssay AID493104 (Broad Institute, 2011).

The experiment relates to Vibrio harveyi BB721 quorum sensing luminescence, 9 h. Nature of the experiment: V. harveyi downstream QS pathway luminescence inhibition – strain BB721 constitutive-on, dry powder, counter-screen for AI-2 quorum sensing inhibitor project, dose response (AID 493104). Summed up:
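Buffer or medium: AB (autoinducer bioassay) medium. Material: V. harveyi BB721, constitutive-on quorum sensing strain. Times: 9 h exposure, 30 °C.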
In general terms: Counterscreens check selectivity or assay interference.

Molecules are shown by their SMILES.

Usually AC50 stands for the concentration at which the activity in the assay is half-maximal. Take `COc1cc(NC(=O)CN2C(=O)NC(c3ccccc3)(c3ccccc3)C2=O)cc(OC)c1`: the concentration at half-maximal activity (AC50) is 0.919 µM. Consider `CCc1ccc(S(=O)(=O)Nc2ccc(Br)cn2)cc1`, for which the AC50 is 11.9 µM. As for `Cc1cccc(NS(=O)(=O)c2ccc(Oc3ccccc3)cc2)n1`, the AC50 is 12.4 µM.

Take `O=C1C=C/C(=C/Br)O1`: the half-maximal activity concentration (AC50) was 6.43 µM. With `C=Cn1c(C(=O)O)ccc1-c1ccc(CC)cc1` the figure was 13.8 µM.
